ChEMBL document CHEMBL1157960, “10-Phenyl-[12]-cytochalasins Z7, Z8, and Z9 from the marine-derived fungus Spicaria elegans” (J Nat Prod, 2006)

Experiments:
P388 = assay: Cytotoxicity against mouse P388 cells after 72 hrs by MTT method; format: functional, cell-based; conditions: P388, 72 h
Method in brief: (§1)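 Cells kept in RPMI-1640 with 10% FBS at 37 °C under 5% CO2/95% air. Seeded at 5 × 10^4 cells/mL and held 24 h before compound was added in DMSO at various concentrations. Incubation then ran 72 h. MTT (5 mg/mL stock) was added for 4 h, formazan was dissolved in DMSO, and absorbance was read at 540 nm. Result reported as IC50.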

A549 = assay: Cytotoxicity against human A549 cells after 72 hrs by MTT method; format: functional, cell-based; conditions: A549, 72 h; method in brief: as §1

How did the IC50 (P388) turn out when CC1=C(C)[C@H]2[C@H](Cc3ccccc3)NC(=O)[C@]23OC(=O)O/C=C/[C@@](C)(O)C(=O)[C@@H](C)C/C=C/[C@H]3[C@@H]1O [CYTOCHALASIN K] was run?
Its IC50 is 89 µM.

What about the IC50 (A549) of the same molecule?
The IC50 was 8.4 µM.

With C=C1[C@@H](C)[C@H]2[C@H](Cc3ccccc3)NC(=O)[C@]23OC(=O)/C=C/[C@H](C)[C@H](O)[C@@H](C)C/C=C/[C@H]3[C@@H]1O as the molecule, how does the IC50 (P388) read?
Its IC50 is 75 µM.

And the IC50 (A549)?
Its IC50 is 8.8 µM.

Which results are given for C[C@H]1C/C=C/[C@H]2[C@@H]3O[C@]3(C)[C@@H](C)[C@H]3[C@H](Cc4ccccc4)NC(=O)[C@]32OC(=O)O/C=C/[C@@](C)(O)C1=O [CYTOCHALASIN E]?
IC50 (P388): 0.093 µM; IC50 (A549): 0.0062 µM

Which results are given for CC1=C(C)[C@H]2[C@H](Cc3ccccc3)NC(=O)[C@]23OC(=O)/C=C/[C@@](C)(O)C[C@@H](C)C/C=C/[C@H]3[C@@H]1O [CYTOCHALASIN Z9]?
IC50 (P388): 99 µM; IC50 (A549): 8.7 µM

For CC1=C(C)[C@H]2[C@H](Cc3ccccc3)NC(=O)[C@]23OC(=O)/C=C/[C@H](C)[C@H](O)[C@@H](C)C/C=C/[C@H]3[C@@H]1O, which IC50 (P388) is on record?
Its IC50 is 56 µM.

What about the IC50 (A549) of the same molecule?
Its IC50 is 21 µM.
